Activity calls are given as the source filed them. No cut-off for these calls is given here.
Key:
[1] = target: Amyloid-beta precursor protein (Homo sapiens) (UniProt P05067); assay: Inhibition of amyloid beta (1 to 42) (unknown origin) self-induced aggregation at 20 uM after 46 to 48 hrs by thioflavin-T based fluorometric assay
Method in brief: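 HFIP-pretreated Aβ(1–42) redissolved at 25 μM in 50 mM phosphate buffer, pH 7.4. Compound at 20 μM final, with 10% final solvent, run in independent triplicates with a solvent control. Incubated in the dark at room temperature for 46–48 h without agitation. 5 μM ThT in glycine-NaOH pH 8.0 added, ex/em 446/490 nm. Inhibition = 100 − (IFi/IFo × 100).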

[2] = test system: Radical scavenging activity; assay: Antioxidant activity assessed as DPPH free radical scavenging activity after 30 mins by spectrophotometric analysis; format: functional
Method in brief: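 Methanolic DPPH at 400 μM combined with serially diluted sample (1:9 by volume), 30 min at 37 °C in the dark, absorbance at 517 nm. Scavenging % = [1 − (A − C)/B] × 100, with a sample-only blank and MeOH as negative control. IC50 values are mean ± SD of three determinations.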

[3] = Metal chelating activity of the compound assessed as Cu2+-compound complex formation at 25 uM by UV-vis spectrometry; format: physicochemical
Method in brief: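 Difference UV–vis spectra obtained by subtracting metal-alone and compound-alone spectra from the spectra of the mixture. Stoichiometry assessed with ligand fixed at 25 μmol/L and Cu2+ titrated from 2 to 50 μmol/L.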

[4] = target: Amyloid-beta precursor protein (Homo sapiens) (UniProt P05067); assay: Inhibition of Cu2+-induced amyloid beta (1 to 42) (unknown origin) aggregation assessed as reduction of H2O2 production at 800 nM after 30 mins by HRP/Amplex red assay
Method in brief: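 Mixture of CuCl2 400 nM, Aβ, compound 800 nM (1% DMSO) and sodium ascorbate 10 μM in phosphate buffer, 30 min at room temperature. Amplex Red/HRP working solution then added and incubated a further 30 min at room temperature. Fluorescence read at ex/em 530/590 nm, at least three measurements.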

[5] = Ratio of resveratrol IC50 to compound IC50 for DPPH free radical scavenging activity
[6] = Cytotoxicity against human SH-SY5Y cells assessed as reduction of cell viability at 1 to 50 uM after 24 hrs by MTT assay; format: cell-based
Method in brief: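 SH-SY5Y cells grown in EMEM/Ham's F-12 (1:1) with 10% FBS, penicillin and streptomycin, 37 °C, 5% CO2. Seeded at 1×10^4 cells/well, switched to serum-free medium, exposed to compound for 24 h. MTT 4 h at 37 °C, formazan dissolved in DMSO, A570 with 630 nm reference. Mean ± SD of three independent experiments.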

SH-SY5Y [7] = assay: Neuroprotective activity in human SH-SY5Y cells assessed as inhibition H2O2-induced reduction of cell viability at 1.25 to 10 uM after 24 hrs by phase-contrast micrograph analysis; format: functional, cell-based; settings: in the assay text read “MTT assay” for “phase-contrast micrograph analysis”
Method in brief: (§1)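 SH-SY5Y cells seeded at 1×10^4 cells/well. After 24 h, medium replaced with compound (1.25, 2.5, 5, 10 μM) for 24 h at 37 °C. Cells then exposed to 100 μM H2O2 for 24 h and assessed by MTT, with phase-contrast images (200×). Viability given relative to cells without H2O2, three independent experiments.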

[8] = target: Amyloid-beta precursor protein (Homo sapiens) (UniProt P05067); assay: Inhibition of Cu2+-induced amyloid beta (1 to 42) (unknown origin) aggregation at 50 uM after 24 hrs by thioflavin-T based fluorometric assay
Method in brief: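 Aβ(1–42) at 25 μM final in HEPES pH 6.6 with NaCl, with or without 25 μM Cu2+, plus 50 μM compound, incubated at 37 °C for 24 h. Sample diluted into 50 mM glycine-NaOH pH 8.0 containing 5 μM ThT, read at ex/em 446/490 nm. Mean ± SD of three independent experiments.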

[9] = Metal chelating activity of the compound assessed as Fe2+-compound complex formation at 25 uM by UV-vis spectrometry; format: physicochemical
SH-SY5Y [10] = assay: Neuroprotective activity in human SH-SY5Y cells assessed as inhibition H2O2-induced reduction of cell viability at 10 uM after 24 hrs by phase-contrast micrograph analysis; format: functional, cell-based; method in brief: as §1

Chain of Amyloid-beta precursor protein (Homo sapiens) (P05067 whole entry): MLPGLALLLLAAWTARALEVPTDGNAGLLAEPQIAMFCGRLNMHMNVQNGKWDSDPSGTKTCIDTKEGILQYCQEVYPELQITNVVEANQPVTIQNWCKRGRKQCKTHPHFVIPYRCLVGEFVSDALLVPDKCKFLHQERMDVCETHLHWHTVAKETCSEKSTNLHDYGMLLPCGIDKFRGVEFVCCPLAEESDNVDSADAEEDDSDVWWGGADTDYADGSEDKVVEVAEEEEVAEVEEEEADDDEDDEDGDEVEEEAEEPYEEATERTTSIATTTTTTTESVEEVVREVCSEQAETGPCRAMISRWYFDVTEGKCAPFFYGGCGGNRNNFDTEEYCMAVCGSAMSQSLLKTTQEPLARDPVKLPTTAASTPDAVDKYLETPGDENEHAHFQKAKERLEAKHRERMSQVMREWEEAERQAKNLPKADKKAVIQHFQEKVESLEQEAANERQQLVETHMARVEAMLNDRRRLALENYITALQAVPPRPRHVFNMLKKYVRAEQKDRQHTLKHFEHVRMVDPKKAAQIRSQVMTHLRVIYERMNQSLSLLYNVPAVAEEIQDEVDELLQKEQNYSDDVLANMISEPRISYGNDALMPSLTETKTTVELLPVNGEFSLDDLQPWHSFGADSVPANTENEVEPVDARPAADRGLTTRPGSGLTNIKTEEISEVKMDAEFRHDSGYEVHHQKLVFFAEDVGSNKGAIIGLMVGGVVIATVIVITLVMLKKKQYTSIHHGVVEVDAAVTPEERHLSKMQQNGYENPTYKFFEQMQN

| SMILES | inhibition [1] [%] | IC50 [2] [µM] | further results |
| --- | --- | --- | --- |
| Oc1ccccc1/N=C/c1ccccc1 | 51.7 | 39.9 |  |
| Oc1ccccc1/C=N/c1ccc(F)cc1 | 24.9 | > 2000 |  |
| Oc1c(I)cc(Cl)c2cccnc12 |  |  | inhibition [4]: 75%; inhibition [8]: 66.7% |
| Oc1cccc(/N=C/c2ccccc2O)c1 | 66.1 | > 2000 |  |
| Oc1ccc(/C=C/c2cc(O)cc(O)c2)cc1 [RESVERATROL] | 64.2 | 109 | Activity (SH-SY5Y [10]): Active |
| CN(C)c1ccc(/C=N/c2ccccc2O)cc1 | 55.8 | 45.1 |  |
| Oc1ccccc1/C=N/c1ccccc1F | 27.8 | > 2000 |  |
| Oc1ccccc1/C=N/c1cccc(F)c1 | 31.3 | > 2000 |  |
| Oc1ccc(Cl)cc1/C=N/c1ccccc1 | 33.8 | > 2000 |  |
| Oc1ccc(/N=C/c2ccccc2O)cc1 | 71.2 | 399 |  |
| Oc1ccccc1/N=C/c1ccc(F)cc1 | 67.8 | 41.3 |  |
| O=C(O)CN(CCN(CC(=O)O)CC(=O)O)CC(=O)O |  |  | inhibition [4]: > 90% |

Further lines, with some results ahead:

| inhibition [1] [%] | IC50 [2] [µM] | SMILES | further results |
| --- | --- | --- | --- |
| 64.3 | 66.6 | Oc1cccc(/C=N/c2ccccc2O)c1 |  |
| 29 | 794 | COc1ccc(O)c(/C=N/c2ccccc2)c1 |  |
| 67.2 | 51.8 | Oc1ccccc1/C=N/c1ccccc1O |  |
| 64.6 | 14.1 | Oc1ccc(/C=N/c2ccccc2O)cc1O | Activity [3]: Active; inhibition [4]: 80%; Ratio IC50 [5]: 7.7; Activity [6]: Non-toxic; Activity (SH-SY5Y [7]): Active; inhibition [8]: 68.1%; Activity [9]: Active |
| 69.4 | 43.9 | Oc1ccccc1/N=C/c1ccccc1F |  |
| 63.1 | 37.8 | Oc1ccc(/C=N/c2ccccc2O)c(O)c1 |  |
| 44.9 | > 2000 | Oc1ccccc1/C=N/c1ccccc1 [2-((PHENYLIMINO)METHYL)PHENOL] |  |
| 67.6 | 36.8 | Oc1ccccc1/N=C/c1cccc(F)c1 | Activity [6]: Non-toxic; Activity (SH-SY5Y [7]): Active; inhibition [8]: 70.2% |
| 35.7 | 32.7 | COc1ccc(/C=N/c2ccccc2O)cc1 |  |
| 39.4 | 28.5 | COc1ccc(/C=N/c2ccccc2O)cc1OC |  |
| 70.9 | 26.5 | Oc1ccc(/C=N/c2ccccc2O)cc1 | Activity [6]: Non-toxic; Activity (SH-SY5Y [7]): Active; inhibition [8]: 83.7% |
